Test results from ChEMBL document CHEMBL2169790, “Selective inhibitors of aldo-keto reductases AKR1C1 and AKR1C3 discovered by virtual screening of a fragment library” (J Med Chem, 2012).

Legend:
[1] = biological target: T1, Aldo-keto reductase family 1 member C3 (Homo sapiens, UniProt P42330); test: Inhibition of human recombinant AKR1C3 assessed as 1-acenaphthenol oxidation by spectrophotometry
T1 sequence (P42330 whole entry): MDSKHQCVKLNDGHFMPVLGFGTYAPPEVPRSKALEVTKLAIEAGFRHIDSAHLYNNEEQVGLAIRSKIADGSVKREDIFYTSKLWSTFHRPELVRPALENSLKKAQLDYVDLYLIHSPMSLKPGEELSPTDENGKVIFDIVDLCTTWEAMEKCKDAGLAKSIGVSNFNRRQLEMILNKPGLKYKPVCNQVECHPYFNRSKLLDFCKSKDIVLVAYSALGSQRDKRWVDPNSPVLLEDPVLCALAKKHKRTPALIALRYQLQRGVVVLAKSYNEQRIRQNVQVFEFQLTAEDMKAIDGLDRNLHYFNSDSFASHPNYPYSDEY
How it was run: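 NADH formation was monitored at 340 nm using initial velocities. IC50 was read graphically from log10[inhibitor] versus % inhibition. Ki was derived by Cheng-Prusoff for competitive inhibition.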

[2] = biological target: T2, Aldo-keto reductase family 1 member C1 (Homo sapiens) (UniProt Q04828); test: Inhibition of human recombinant AKR1C1 assessed as 1-acenaphthenol oxidation at 400 uM by spectrophotometry
T2 sequence (whole entry): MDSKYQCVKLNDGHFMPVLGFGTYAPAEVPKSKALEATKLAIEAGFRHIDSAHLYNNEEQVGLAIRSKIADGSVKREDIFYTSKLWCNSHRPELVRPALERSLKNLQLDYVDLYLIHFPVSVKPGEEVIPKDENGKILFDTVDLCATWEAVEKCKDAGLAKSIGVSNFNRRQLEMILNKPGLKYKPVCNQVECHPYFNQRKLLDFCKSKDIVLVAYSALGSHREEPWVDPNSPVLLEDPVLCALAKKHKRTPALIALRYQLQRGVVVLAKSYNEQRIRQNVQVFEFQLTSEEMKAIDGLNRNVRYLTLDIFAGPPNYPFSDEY
How it was run: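 Recombinant AKR1C1 (0.3 μM) oxidizing 30 μM 1-acenaphthenol with 2.3 mM NAD+ in 100 mM phosphate pH 9.0, 0.005% triton X-114, 5% DMSO. NADH increase was followed at 340 nm.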

[3] = biological target: T3, Aldo-keto reductase family 1 member C3 (Homo sapiens) (UniProt P42330); test: Inhibition of human recombinant AKR1C3 assessed as 1-acenaphthenol oxidation at 400 uM by spectrophotometry
T3 sequence (whole entry): T1 sequence (P42330 whole entry)

[4] = biological target: T4, Aldo-keto reductase family 1 member C1 (Homo sapiens, UniProt Q04828); test: Inhibition of human recombinant AKR1C1 assessed as 1-acenaphthenol oxidation by spectrophotometry
T4 sequence (Q04828 whole entry): T2 sequence (whole entry)

[5] = biological target: T2, Aldo-keto reductase family 1 member C1 (Homo sapiens); test: Inhibition of human recombinant AKR1C1 assessed as S-tetralol oxidation at 300 uM by micro plate fluorescence reader based assay
How it was run: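 Buffer was 100 mM K3PO4 pH 7.0 with 200 μM NADP+ and 4% DMSO final. Inhibitor was tested at 300 μM, in quadruplicate. Rates are initial velocities.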

[6] = biological target: T1, Aldo-keto reductase family 1 member C3; test: Inhibition of human recombinant AKR1C3 assessed as S-tetralol oxidation by micro plate fluorescence reader based assay
How it was run: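 Fluorometric plate-reader read-out of NADPH formation as initial velocity. Each inhibitor concentration run in quadruplicate. IC50 from fit to y = range/(1+I/IC50)^s + background.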

[7] = biological target: T1, Aldo-keto reductase family 1 member C3; test: Competitive inhibition of human recombinant AKR1C3 assessed as S-tetralol oxidation by Cheng-Prusoff equation analysis
How it was run: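 NADPH formation followed fluorometrically; initial velocities measured in quadruplicate per inhibitor concentration. IC50 fitted as y = range/(1+I/IC50)^s + background, then converted to Ki with the Cheng-Prusoff equation for competitive inhibition.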

[8] = biological target: T5, Aldo-keto reductase family 1 member C4 (Homo sapiens) (UniProt P17516); test: Inhibition of human recombinant AKR1C4 assessed as S-tetralol oxidation at 300 uM by micro plate fluorescence reader based assay
T5 sequence (whole entry): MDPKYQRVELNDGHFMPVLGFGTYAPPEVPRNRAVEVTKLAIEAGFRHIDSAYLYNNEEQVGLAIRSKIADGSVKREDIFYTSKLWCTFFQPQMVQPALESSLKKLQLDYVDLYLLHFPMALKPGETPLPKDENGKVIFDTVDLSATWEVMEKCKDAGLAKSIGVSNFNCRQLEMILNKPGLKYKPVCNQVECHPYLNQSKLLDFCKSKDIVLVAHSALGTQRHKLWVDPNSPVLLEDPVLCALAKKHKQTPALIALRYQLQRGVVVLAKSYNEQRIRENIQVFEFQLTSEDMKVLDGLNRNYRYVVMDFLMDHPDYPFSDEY
How it was run: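 NADPH production was measured fluorometrically. Inhibitor was tested at 300 μM, quadruplicate wells. Inhibition was taken from initial velocities.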

| Structure (SMILES) | Ki [1] [µM] | inhibition [2] [%] | inhibition [3] [%] | other results |
| --- | --- | --- | --- | --- |
| NC(=O)c1ccccc1/N=C/c1cccc(O)c1 | 36 | < 10 |  |  |
| O=C(NCc1cc(=O)[nH]cn1)c1cc2ccccn2n1 | 118 | < 10 |  |  |
| O=C(O)c1cc(-c2cccc(O)c2)nc2ccccc12 | 54 |  |  |  |
| O=C(O)c1cc(NC(=O)c2ccccc2F)ccc1O |  | 30.1 | 48.8 |  |
| CC(=O)Nc1ccc(C(C#N)c2ccccc2)cc1 (stereo not drawn) | 87 |  |  |  |
| Cc1oc(C(N)=O)cc1COc1ccccc1C(N)=O |  |  | 53.4 | Ki [4]: 122 µM |
| O=C(O)c1ccc(CNCc2ccccn2)cc1 |  | < 10 | 51.2 |  |
| Cc1cc(Nc2cc(C(=O)O)ccc2C)nc(C)n1 | 144 | 39.5 |  |  |
| O=C(O)CNC=C1C(=O)CC(c2ccccc2)CC1=O (stereo not drawn) |  |  | 18.4 |  |
| O=C(O)c1cccc(NCC(=O)c2ccccc2)c1 | 72 | 44.8 |  |  |
| NC(=O)c1ccccc1NC(=O)c1ccncc1 |  | 22.5 | 17.8 |  |
| O=C(O)c1cccc(Nc2nc3ccccc3[nH]2)c1 | 142 | < 10 |  |  |
| O=C(O)CCNc1cc2ccccc2cc1C(=O)O | 44 |  |  |  |
| Cc1cc(C(=O)Nc2ccc(O)c(C(=O)O)c2)oc1C | 82 | < 10 |  |  |
| O=CN1CCN(C(=O)c2ccc3ccccc3c2)CC1 |  |  | 46.7 | Ki [4]: 64 µM |
| Cc1cccc(C(=O)Nc2ccccc2C(N)=O)c1 |  | < 10 | 10.8 |  |
| Cc1ccc(NC(=O)c2cccnc2)c(C(=O)O)c1 |  | 47.4 | 33.1 |  |
| O=C(O)CCNS(=O)(=O)c1ccc2ccccc2c1 | 148 |  |  |  |
| Cc1ccc(S(=O)(=O)Nc2cccc(C(=O)O)c2)cc1 | 111 | 43.1 |  |  |
| O=C1COc2ccc(C(=O)c3ccccc3)cc2CN1 | 76 |  |  |  |
| O=C(CC1SC(=O)NC1=O)Nc1ccccc1O (stereo not drawn) | 2 | < 10 |  | inhibition [5]: 37%; IC50 [6]: 0.213 µM; Ki [7]: 0.107 µM; inhibition [8]: 35% |
| O=C(CSc1ncnc2[nH]cnc12)Nc1ccccn1 |  |  | 44.3 | Ki [4]: 69 µM |
| O=C1CCC2(c3ccccc3)Nc3ccccc3N12 (stereo not drawn) | 32 | 43.5 |  | IC50 [6]: 5.46 µM; Ki [7]: 2.73 µM |
| Cc1ccn(Cc2cc(C(=O)O)c3ccccc3n2)n1 | 117 |  |  |  |
| CN(c1ccc(C(=O)O)cc1)S(=O)(=O)c1ccccc1 | 148 |  |  |  |
